# Source: publication PMC6402543 (Nature, 2018)
# Where two headings read alike, the source gives them in different places.
# Legend:
# [1] = system: L. donovani amastigotes (LV9); conditions: uid; cited from earlier work
# [2] = system: L. donovani amastigotes (LV9); assay: In vivo efficacy, mouse model of VL; parameters: species or system Leishmania donovani; conditions: 25 mg/kg bid, 10 days, oral
# Procedure, shortened: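 Each treatment arm used 5 mice. Regimens were dosed once daily (uid) or twice daily (bid) for 5 or 10 days, and bid dosing for 10 days was run over a dose range. Parasite burden was scored as Leishman Donovan Units: amastigotes per 500 nucleated cells multiplied by organ weight in g. Read-out was reduction in parasite load.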
# [3] = system: L. donovani axenic amastigotes; assay: Cidal axenic amastigote assay; format: cell-based; conditions: Leishmania donovani, read-out: Cidal axenic EC50
# Stability in microsomes [4] = format: in vitro ADME, dog (beagle); conditions: Dog; 0.5 μM
# Procedure, shortened: (§1)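 Liver microsomes of each stated species were incubated with test compound at 0.5 µM. Intrinsic clearance (Cli) is reported in mL/min/g tissue.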
# [5] = system: L. donovani promastigotes (LdBOB); assay: Cell cycle analysis; format: cell-based, Leishmania donovani; conditions: 5x EC50 for 8 h
# Stability in hepatocytes [6] = format: in vitro ADME, rat (Sprague Dawley); conditions: Rat; 0.5 μM
# Procedure, shortened: (§2)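 Test compound was incubated with hepatocytes of the stated species at 0.5 µM. The read-out is intrinsic clearance (Cli), expressed as mL/min/g tissue.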
# Rat pharmacokinetics = format: in vivo, Rat (male, SD)
# [7] = system: L. donovani intramacrophage amastigotes (INMAC); assay: Intra macrophage drug sensitivity assay; format: cell-based, Leishmania donovani; conditions: 5 RES clone 1 vs WT intramacrophage amastigotes
# Stability in microsomes [8] = format: in vitro ADME, rat (Sprague Dawley); conditions: Rat; 0.5 μM
# Procedure, shortened: as §1
# Stability in microsomes [9] = format: in vitro ADME; conditions: Human; 0.5 μM
# Procedure, shortened: as §1
# [10] = system: L. donovani promastigotes (LdBOB); assay: Promastigote drug sensitivity assay; format: cell-based, Leishmania donovani; conditions: for EC50: Leishmania donovani
# Mouse pharmacokinetics = format: in vivo, Mouse (male, CD1); conditions: for F% based on AUC(0-inf): mouse
# Stability in microsomes [11] = format: in vitro ADME, mouse (CD1); conditions: Mouse; 0.5 μM
# Procedure, shortened: as §1
# [12] = Solubility in simulated physiological media; format: physicochemical; conditions: fed simulated intestinal fluid (FeSSIF), pH 6.5
# Stability in hepatocytes [13] = format: in vitro ADME, dog (beagle); conditions: Dog; 0.5 μM
# Procedure, shortened: as §2
# [14] = system: L. donovani clinical isolates (LV9, SUKA 001, BHU1, DD8); format: cell-based, Leishmania donovani
# [15] = Non-GLP preclinical assessment of cardiovascular effects and genotoxicity
# Stability in hepatocytes [16] = format: in vitro ADME, mouse (CD1); conditions: Mouse; 0.5 μM
# Procedure, shortened: as §2
# [17] = system: L. donovani axenic amastigotes; assay: Rate-of-kill of axenic amastigotes; format: cell-based, Leishmania donovani
# Stability in hepatocytes [18] = format: in vitro ADME; conditions: Human; 0.5 μM
# Procedure, shortened: as §2
# [19] = Rat 7-day repeat dose oral toxicology; format: in vivo, rat (male Wistar Han); conditions: all doses tested
# THP-1 cells = assay: THP-1 host cell toxicity in the intra-macrophage assay; format: cell-based; conditions: Homo sapiens, THP-1, read-out: THP-1 EC50
# [20] = male, Sprague Dawley, whole blood, iv, 1 mg/kg
# [21] = male, Sprague Dawley, whole blood, po, 10 mg/kg
# [22] = male, Sprague Dawley, whole blood, po, 100 mg/kg
# [23] = male, Sprague Dawley, whole blood, po, 300 mg/kg
# [24] = male, CD1, mouse, whole blood, iv, 1 mg/kg
# [25] = male, CD1, mouse, whole blood, po, 10 mg/kg
# [26] = male, CD1, mouse, whole blood, po, 100 mg/kg
# [27] = male, CD1, mouse, whole blood, po, 300 mg/kg
smiles,measurement,setting,value
CCCCCCCCCCCCCCCCOP(=O)([O-])OCC[N+](C)(C)C [miltefosine],ED90 in a mouse model,[1],27 mg/kg
C[C@H]1CN(c2n[nH]c3nc(N[C@H]4CC[C@H](NS(=O)(=O)CCC(F)(F)F)CC4)ncc23)CCO1 [Compound 7],Reduction in parasite load,[2],99%
same,EC50,[3],100 nM
same,Microsomes Cli,Stability in microsomes [4],<0.4 mL/min/g tissue
same,Effect on cell-cycle progression,[5],accumulation of cells in G1 and in G2/M and a decrease in the proportion of cells in S phase
same,Hepatocytes Cli,Stability in hepatocytes [6],0.77 mL/min/g tissue
same,AUC(0-inf),Rat pharmacokinetics; [20],1510 ± 782 ng·h/mL
same,Vd,Rat pharmacokinetics; [20],0.4 ± 0.1 L/kg
same,clearance,Rat pharmacokinetics; [20],14 ± 9 mL/min/kg
same,half-life,Rat pharmacokinetics; [20],0.4 ± 0.2 h
same,AUC(0-inf),Rat pharmacokinetics; [21],6480 ± 2490 ng·h/mL
same,Cmax,Rat pharmacokinetics; [21],1040 ± 261 ng/mL
same,Tmax,Rat pharmacokinetics; [21],2 h
same,AUC(0-inf),Rat pharmacokinetics; [22],61200 ± 23600 ng·h/mL
same,Cmax,Rat pharmacokinetics; [22],8470 ± 3750 ng/mL
same,Tmax,Rat pharmacokinetics; [22],7.3 h
same,AUC(0-inf),Rat pharmacokinetics; [23],136000 ± 24800 ng·h/mL
same,Cmax,Rat pharmacokinetics; [23],14800 ± 2680 ng/mL
same,Tmax,Rat pharmacokinetics; [23],7.3 h
same,F% based on AUC(0-inf),Rat pharmacokinetics; oral 10 mg/kg,46 ±18%
same,F% based on AUC(0-inf),Rat pharmacokinetics; oral 100 mg/kg,40 ± 15%
same,F% based on AUC(0-inf),Rat pharmacokinetics; oral 300 mg/kg,51 ± 22%
same,Fold difference,[7],5
same,Microsomes Cli,Stability in microsomes [8],<0.5 mL/min/g tissue
same,Microsomes Cli,Stability in microsomes [9],0.71 mL/min/g tissue
same,Fold,"[10]; 4-resistant clone 1, fold resistance vs wild type",20
same,Fold,"[10]; 4-resistant clone 2, fold resistance vs wild type",24
same,Fold,"[10]; 4-resistant clone 3, fold resistance vs wild type",48
same,Fold,"[10]; 5-resistant clone 1, fold resistance vs wild type",41
same,Fold,"[10]; 5-resistant clone 2, fold resistance vs wild type",35
same,Fold,"[10]; 5-resistant clone 3, fold resistance vs wild type",22
same,EC50 relative to WT,[10]; CRK12MUT and CYC9 co-overexpressing,~ 6 fold
same,EC50 relative to WT,[10]; CRK12MUT overexpressing,~ 3.4 fold
same,EC50 relative to WT,[10]; CRK12WT and CYC9 co-overexpressing,~ 3 fold
same,EC50,"[10]; read-out: pEC50 (SD), 4-resistant clone 1 promastigotes (converted)",1580 nM
same,EC50,"[10]; read-out: pEC50 (SD), 4-resistant clone 2 promastigotes (converted)",2000 nM
same,EC50,"[10]; read-out: pEC50 (SD), 4-resistant clone 3 promastigotes (converted)",3980 nM
same,EC50,"[10]; read-out: pEC50 (SD), 5-resistant clone 1 promastigotes (converted)",3160 nM
same,EC50,"[10]; read-out: pEC50 (SD), 5-resistant clone 2 promastigotes (converted)",3160 nM
same,EC50,"[10]; read-out: pEC50 (SD), 5-resistant clone 3 promastigotes (converted)",2000 nM
same,EC50,"[10]; read-out: pEC50 (SD), Wild type (Age-matched) promastigotes (converted)",50.1 nM
same,EC50,"[10]; read-out: pEC50 (SD), Wild type (Start clone) promastigotes (converted)",79.4 nM
same,Fold,"[10]; Wild type (Age-matched) promastigotes, fold vs wild type",1
same,Fold,"[10]; Wild type (Start clone) promastigotes, fold vs wild type",1
same,AUC(0-inf),Mouse pharmacokinetics; [24],104 ± 26 ng·h/mL
same,Vd,Mouse pharmacokinetics; [24],4 ± 0.5 L/kg
same,clearance,Mouse pharmacokinetics; [24],169 ± 50 mL/min/kg
same,half-life,Mouse pharmacokinetics; [24],0.3 ± 0.04 h
same,AUC(0-inf),Mouse pharmacokinetics; [25],1460 ± 362 ng·h/mL
same,Cmax,Mouse pharmacokinetics; [25],561 ± 148 ng/mL
same,Tmax,Mouse pharmacokinetics; [25],2 h
same,AUC(0-inf),Mouse pharmacokinetics; [26],39400 ± 23800 ng·h/mL
same,Cmax,Mouse pharmacokinetics; [26],8810 ± 1970 ng/mL
same,Tmax,Mouse pharmacokinetics; [26],3 h
same,AUC(0-inf),Mouse pharmacokinetics; [27],66200 ng·h/mL
same,Cmax,Mouse pharmacokinetics; [27],11400 ± 4210 ng/mL
same,Tmax,Mouse pharmacokinetics; [27],5 h
same,F% based on AUC(0-inf),Mouse pharmacokinetics; oral 10 mg/kg,>100%
same,F% based on AUC(0-inf),Mouse pharmacokinetics; oral 100 mg/kg,>100%
same,F% based on AUC(0-inf),Mouse pharmacokinetics; oral 300 mg/kg,>100%
same,Microsomes Cli,Stability in microsomes [11],0.52 mL/min/g tissue
same,solubility at 4 h,[12],25 µg/mL
same,Hepatocytes Cli,Stability in hepatocytes [13],0.31 mL/min/g tissue
same,Variation in potency against a panel of Leishmania clinical-derived lines,[14],less than 10 fold
same,Cardiovascular effects and genotoxicity,[15],did not reveal any issues that would prevent further development
same,Hepatocytes Cli,Stability in hepatocytes [16],0.84 mL/min/g tissue
same,Time at which compound was cytocidal,[17]; 0.2 μM,96 h
same,Time at which compound was cytocidal,[17]; 1.8 μM,48 h
same,Hepatocytes Cli,Stability in hepatocytes [18],0.5 mL/min/g tissue
same,Adverse effects (clinical chemistry and histopathology),[19],no significant adverse effects
same,EC50,THP-1 cells,> 50000 nM
